Measurements taken from ChEMBL document CHEMBL1139975, “Cyclic benzamidines as orally efficacious NR2B-selective NMDA receptor antagonists” (Bioorg Med Chem Lett, 2007).

Columns and labels:
[1] = molecular target: T1, Glutamate receptor ionotropic, NMDA 2B (Homo sapiens, UniProt Q05586+Q13224); experiment: Binding affinity to NMDA NR2B receptor
[2] = molecular target: T1, Glutamate receptor ionotropic, NMDA 2B; experiment: Antagonist activity at NMDA NR2B receptor assessed as calcium flux; assay type: functional
[3] = Half life in rat at 2 mg/kg, iv and 10 mg/kg, po; assay type: ADME, organism-based; settings: in vivo
How it was run: (§1)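 Rats were dosed 2 mg/kg iv and 10 mg/kg po in separate arms. Plasma Cmax, plasma half-life, clearance and oral bioavailability were derived from these two dosings.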

[4] = Oral bioavailability in rat at 10 mg/kg; assay type: ADME, organism-based; settings: in vivo; how it was run: as §1
[5] = Cmax in rat at 2 mg/kg, iv and 10 mg/kg, po; assay type: ADME, organism-based; settings: in vivo; how it was run: as §1
[6] = Clearance in rat at 2 mg/kg, iv and 10 mg/kg, po; assay type: ADME, organism-based; settings: in vivo; how it was run: as §1
[7] = tested on: Rattus norvegicus; experiment: Reduction in hyperalgesic response in po dosed carrageenan-induced hyperalgesia rat model; assay type: functional
How it was run: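 Carrageenan was used to induce hyperalgesia in rats, and test compound was given orally. Behavioral responses to noxious stimuli were scored, and the hyperalgesic response was expressed as % reduction versus control. ED50 was derived from oral dosing.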

T1 sequence (Q13224 whole entry, one chain of several): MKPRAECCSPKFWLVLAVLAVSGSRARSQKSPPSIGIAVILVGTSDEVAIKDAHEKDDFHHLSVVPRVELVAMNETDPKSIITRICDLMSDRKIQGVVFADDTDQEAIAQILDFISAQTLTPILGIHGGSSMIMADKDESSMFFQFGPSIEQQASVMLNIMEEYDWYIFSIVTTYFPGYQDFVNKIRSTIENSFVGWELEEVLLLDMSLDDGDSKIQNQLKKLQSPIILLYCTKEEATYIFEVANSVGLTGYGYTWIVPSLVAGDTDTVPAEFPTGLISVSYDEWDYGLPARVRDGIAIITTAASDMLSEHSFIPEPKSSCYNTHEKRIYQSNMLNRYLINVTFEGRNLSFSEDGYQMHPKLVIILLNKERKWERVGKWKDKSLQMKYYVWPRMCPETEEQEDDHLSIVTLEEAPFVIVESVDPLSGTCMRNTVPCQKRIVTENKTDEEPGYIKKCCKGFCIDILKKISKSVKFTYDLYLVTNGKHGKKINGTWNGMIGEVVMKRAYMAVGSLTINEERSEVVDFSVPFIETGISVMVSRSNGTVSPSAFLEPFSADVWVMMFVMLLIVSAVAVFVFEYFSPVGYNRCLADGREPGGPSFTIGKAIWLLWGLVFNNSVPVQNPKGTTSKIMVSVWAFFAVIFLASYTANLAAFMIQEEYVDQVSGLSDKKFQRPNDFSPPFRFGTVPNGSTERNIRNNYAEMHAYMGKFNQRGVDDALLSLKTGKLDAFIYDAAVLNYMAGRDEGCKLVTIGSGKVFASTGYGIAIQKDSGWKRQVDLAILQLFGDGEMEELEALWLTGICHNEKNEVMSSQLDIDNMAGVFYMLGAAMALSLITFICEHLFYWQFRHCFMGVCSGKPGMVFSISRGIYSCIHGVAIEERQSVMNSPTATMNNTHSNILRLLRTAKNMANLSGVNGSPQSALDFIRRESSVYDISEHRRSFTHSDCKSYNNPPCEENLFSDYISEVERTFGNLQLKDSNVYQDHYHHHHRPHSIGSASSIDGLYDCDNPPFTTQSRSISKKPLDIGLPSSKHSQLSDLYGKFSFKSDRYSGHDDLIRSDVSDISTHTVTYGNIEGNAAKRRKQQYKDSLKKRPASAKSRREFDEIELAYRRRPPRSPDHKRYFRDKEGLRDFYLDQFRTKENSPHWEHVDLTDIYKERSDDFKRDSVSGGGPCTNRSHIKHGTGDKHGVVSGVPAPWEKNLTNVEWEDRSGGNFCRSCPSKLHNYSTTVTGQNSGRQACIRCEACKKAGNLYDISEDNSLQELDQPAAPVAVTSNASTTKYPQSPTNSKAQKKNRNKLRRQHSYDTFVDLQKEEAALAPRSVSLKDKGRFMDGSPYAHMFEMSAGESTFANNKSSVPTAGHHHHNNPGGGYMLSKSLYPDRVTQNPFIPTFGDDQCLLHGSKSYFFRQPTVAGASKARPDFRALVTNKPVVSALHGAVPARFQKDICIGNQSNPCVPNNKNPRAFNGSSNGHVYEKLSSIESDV

Ki [1] | IC50 [2] | Structure (SMILES) | also measured
223 nM | 3670 nM | FC(F)(F)Oc1ccc(C2=NC(c3cc(Cl)cc(Cl)c3)CN2)cc1Cl (configuration not stated) | 
353 nM | 1270 nM | FC(F)(F)Oc1ccc(C2=NCC(c3ccccc3C(F)(F)F)N2)cc1Cl (configuration not stated) | 
505 nM | 3480 nM | FC(F)(F)Oc1ccc(C2=NCC(c3ccccc3OC(F)(F)F)N2)cc1Cl (configuration not stated) | 
3.6 nM | 5.9 nM | COc1ccccc1CN1Cc2cc(OC(F)(F)F)ccc2C1=N | half-life [3]: 2 h; bioavailability [4]: 5%; Cmax [5]: 215 nM; clearance [6]: 66 mL/min/kg; ED50 [7]: 20 mg/kg
7350 nM |  | OC1CN=C(c2ccc(OC(F)(F)F)cc2)NC1c1ccccc1 (configuration not stated) | 
296 nM | 1980 nM | FC(F)(F)Oc1ccc(C2=NC(c3cccc(Cl)c3)CN2)cc1 (configuration not stated) | 
8 nM | 49 nM | N=C1c2ccc(OC(F)(F)F)cc2CN1Cc1cccc(Cl)c1 | 
4200 nM |  | FC(F)(F)Oc1ccc(C2=NCCCC(c3ccccc3)N2)cc1 (configuration not stated) | 
2.2 nM | 12 nM | N=C1c2ccc(OC(F)(F)F)cc2CN1Cc1cccc2ccoc12 | 
75 nM | 108 nM | COc1ccccc1C1CN=C(c2ccc(OC(F)(F)F)c(Cl)c2)N1 (configuration not stated) | 
66 nM | 266 nM | FC(F)(F)Oc1ccc(C2=NC(c3cccc(Cl)c3)CN2)cc1Cl (configuration not stated) | 
2 nM | 39 nM | Cc1cc(C)cc(CN2Cc3cc(OC(F)(F)F)ccc3C2=N)c1 | 
